# Rows were chosen to be rich in hits. Some 1.9% of all compounds tested hit in one or more screens of this group.
# PP1 inh: counter-screen for PP5 inhibitors: inhibitors of human PP1-alpha. purified PP1alpha, OMFP fluorescence. 320,000 compounds, 0.9% hits. P62136. inhibition, % at 6.7 µM;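 active means inhibition above the mean inhibition of all tested compounds plus 3 SD, computed separately for each screening campaign, cut at about 15% in these data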
# HIF act: HIF pathway transcriptional activation | 300,000 compounds, 0.32% hits | AID 1910 | activation, % at 7.5 µM (by protocol) | U2OS HRE-luciferase reporter, luminescence; normalized: DMSO 0%, desferrioxamine 100%;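 active means mean activation of at least 10% of the iron chelator positive control signal, with at least half of replicates also reaching 10%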
# FID counter: counter-screen for HCV NS3 helicase inhibitors: DNA intercalator displacement; 290,000 compounds, 0.17% hits; DNA fluorescent intercalator displacement, fluorescence; inhibition, % at 7.9 µM; in the data active means inhibition above about 37%;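 further: higher means more ethidium bromide displaced from hairpin DNA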
# HCV NS3 hel inh: inhibitors of Hepatitis C virus NS3 helicase; NS3 helicase DNA unwinding, Cy5 molecular beacon fluorescence; inhibition, % at 10.9 µM; 290,000 compounds, 0.56% hits; AID 1800;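 active means inhibition above the mean of all tested compounds plus 3 SD, set per campaign, cut at about 35% in these data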
#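 System: HCV NS3 helicase fragment; control set: DMSO and thioflavine S; technique: Cy5 fluorescence at 0 and 60 min, beacon hairpin quenching; reagent: beacon DNA duplex substrate plus ATP; replicates: singlicate; schedule: 1 h reaction at 25 °C, ATP-initiated; medium: MOPS buffer pH 6.5 with MgCl2, DTT, Tween20, BSA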
# PP5 inh: inhibitors of human protein phosphatase 5 (PP5). purified PP5c, OMFP substrate fluorescence. inhibition, % at 6.7 µM. 320,000 compounds, 0.18% hits. AID 1987;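 active means inhibition above the campaign's mean inhibition across all tested compounds plus 3 SD, cut at about 9.5% in these data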
# Target sequence (P53041 whole entry, looked up): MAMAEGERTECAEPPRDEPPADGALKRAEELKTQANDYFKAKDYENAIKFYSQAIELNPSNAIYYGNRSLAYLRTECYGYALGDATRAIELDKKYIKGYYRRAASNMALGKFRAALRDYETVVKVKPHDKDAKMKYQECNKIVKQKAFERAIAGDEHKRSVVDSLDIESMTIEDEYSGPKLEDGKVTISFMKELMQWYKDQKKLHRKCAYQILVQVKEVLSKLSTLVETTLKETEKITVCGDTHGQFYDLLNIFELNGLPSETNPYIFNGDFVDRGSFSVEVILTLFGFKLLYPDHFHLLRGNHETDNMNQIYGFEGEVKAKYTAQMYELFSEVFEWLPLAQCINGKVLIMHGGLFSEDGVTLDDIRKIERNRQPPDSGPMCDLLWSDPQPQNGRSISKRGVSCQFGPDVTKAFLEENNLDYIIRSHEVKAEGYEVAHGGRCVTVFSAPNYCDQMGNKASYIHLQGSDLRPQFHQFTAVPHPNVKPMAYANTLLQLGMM
# A number is an active result; n = inactive; x = not tested or not shown.
SMILES,PP1 inh,HIF act,FID counter,HCV NS3 hel inh,PP5 inh
CCc1ccc(NC(=O)CCn2c(=O)c3cccn3c3ccccc32)cc1,n,n,n,n,n
CCc1ccc2nc(N(CCCN(C)C)C(=O)c3ccc(S(=O)(=O)N4CCc5ccccc5C4)cc3)sc2c1,17,n,n,n,n
Cc1ccc(C(=O)Nc2nnc(CC(=O)N/N=C/c3ccncc3)s2)cc1,15,n,n,n,n
O=C(NCCC1CCCCN1S(=O)(=O)c1ccc(F)cc1)C(=O)NCc1ccncc1 (stereo not given),n,n,x,x,n
COC(=O)CCC(=O)OC1(C)C(=O)C2=CN(Cc3ccc(OC)cc3)C(c3ccc(OC)cc3)=CC2=C(Br)C1=O (stereo not given),n,n,x,x,n
O=C(N=C1SC2CS(=O)(=O)CC2N1CCc1ccccc1)C1CCCCC1 (stereo not given),n,n,n,n,n
CC(=O)Oc1ccc(C(=O)Nc2cccc(C(=O)c3cccc(NC(=O)c4ccc(OC(C)=O)cc4)c3)c2)cc1,15,n,n,n,n
Cc1onc(-c2c(Cl)cccc2Cl)c1C(=O)N1CCc2ccccc2C1,n,n,n,n,n
O=C1CC(=C(c2ccccc2)c2ccccc2)C(=O)N1CCCN1CCN(c2cccc(Cl)c2)CC1,17,n,n,n,n
COc1cc2ccccc2cc1C(=O)Nc1ccc(C)cc1,n,11,n,n,n
C/C(=C\c1ccccc1)C(=O)Nc1ccc(S(=O)(=O)Nc2ncccn2)cc1,n,n,n,n,n
CC(C)Sc1nc(N)c2c3c(sc2n1)CN(C)CC3,n,13,n,n,n
CC(C)C[C@H](NC(=O)c1nc[nH]c1C(=O)NCc1ccc(CNC(=O)OC(C)(C)C)cc1)C(=O)OCc1ccccc1,n,n,n,n,n
COc1ccc(-c2nn(-c3ccccc3)cc2/C=C2/SC(=S)N(CCC(=O)O)C2=O)cc1,n,n,n,n,n
CCN1CCN(CCCOc2ccc(-c3ccccc3)cc2)CC1,n,60,n,n,n
Cc1ccc(Nc2nnc(-c3ccccc3N)o2)cc1C,n,13,n,n,n
COc1cccc(NC(=S)NCc2ccc3c(c2)cc(C)n3C)c1,x,n,n,n,x
Cc1cccc2sc(N(CCCN(C)C)C(=O)c3sc4ccccc4c3Cl)nc12,n,x,n,n,n
CC(=O)c1cccc(NC(=O)NC2CC(=O)N(c3ccc4c(c3)OCCO4)C2)c1 (stereo not given),n,n,x,x,n
COc1ccc2c(c1O)C(=O)c1ccccc1C2=O,n,n,n,n,n
Cc1cccc(-c2nsc(SCC(=O)c3ccc(Cl)cc3)n2)c1,n,228,n,n,n
O=C(NCC1CCCO1)c1ccc2c(c1)N(Cc1ccccc1)CCS2 (stereo not given),n,n,n,n,n
CC1(C)C[C@@H](O)CC2(C1)C[C@]1(C)CC(O)[C@H]2C(C)(C)C1 (stereo not given in full),n,n,x,x,n
Clc1c(CSc2nc3ccccc3o2)nc2sccn12,n,10,n,n,n
Cc1ccn2cc(-c3ccc(O)c(O)c3)nc2c1,n,30,n,n,n
SMILES,PP1 inh,HIF act,FID counter,HCV NS3 hel inh,PP5 inh
O=C(CC1S/C(=N/N=C/c2cccs2)NC1=O)Nc1ccc(Cl)cc1 (stereo not given),17,n,n,n,n
CCc1cnccc1CCC(=O)Nc1ccccc1C,n,430,x,x,n
Cc1cc(OCC(=O)OCC(=O)N(C)Cc2ccccc2C)ccc1Cl,n,x,x,x,n
CCOc1ccc(CCNC(=O)COC(=O)CNS(=O)(=O)c2ccc(NC(C)=O)cc2)cc1OCC,n,n,x,x,n
CCOCCCNC(=S)Nc1cc(C)cc(C)c1,n,143,n,n,n
Cc1cc(C)c2c(N)c(C(=O)Nc3ccccc3Cl)sc2n1,17,n,x,x,n
C#CCOCCOCCOCCNc1nc(N2CCN(C(=O)CCCCCCCCCCNC(=O)Cn3cc(CCCCCN)nn3)CC2)nc(N2CCN(C(=O)CCCCCCCCCCNC(=O)[C@@H](CCC(=O)O)n3cc(CCCCCN)nn3)CC2)n1,n,x,x,x,n
CCc1ccc(N2CC(C(=O)OCC(=O)NNC(=O)c3ccccc3)CC2=O)cc1 (stereo not given),n,n,x,x,n
COc1cc2ccccc2cc1C(=O)Nc1ccc(Cc2ccncc2)cc1,16,n,n,n,n
O=C(NCCO[N+](=O)[O-])c1cccnc1,n,n,n,n,n
COc1ccc(F)cc1CSc1nnnn1-c1ccc(O)cc1,n,477,n,n,n
Cc1ccc(C(C)C)c(OCc2nn(CC(=O)c3ccc(OC(F)F)cc3)c3[n+]2CCCCC3)c1,n,n,37,n,n
COc1cnc(-c2ccccn2)nc1NC(C)C,n,178,n,n,n
Cc1ccc2nc(N(CCCN(C)C)C(=O)c3cc(-c4cccs4)nc4ccccc34)sc2c1,17,n,n,n,n

# High-throughput results: PubChem, several laboratories
